ChEMBL document CHEMBL3758077, “Discovery of New Acid Ceramidase-Targeted Acyclic 5-Alkynyl and 5-Heteroaryl Uracil Nucleosides” (ACS Med Chem Lett, 2015)
Activity calls are given as the source filed them. The calls are words filed in the database; no cut-off is given here.

How the values were obtained:
HeLa = assay: Antiproliferative activity against human HeLa cells after 72 hrs by MTT assay; format: functional, cell-based
How it was run: (§1)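 Cells grown in vitro with test agent; growth inhibition read by MTT assay; IC50 taken as concentration inhibiting tumor cell proliferation by 50%.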

MCF7 [1] = assay: Antiproliferative activity against human MCF7 cells after 72 hrs by MTT assay; format: functional, cell-based; settings: MCF7, 72 h; how it was run: as §1
[2] = Antiproliferative activity against human SW620 cells after 72 hrs by MTT assay; format: functional, cell-based; settings: SW-620, 72 h; how it was run: as §1
BJ = assay: Antiproliferative activity against human BJ cells after 72 hrs by MTT assay; format: cell-based; how it was run: as §1
[3] = molecular target: T1, 17-beta-hydroxysteroid dehydrogenase type 1 (Homo sapiens) (UniProt P14061); assay: Inhibition of 17beta-HSD1 in human MCF7 cells at IC50 after 24 hrs by ELISA; format: cell-based
T1 sequence (whole entry): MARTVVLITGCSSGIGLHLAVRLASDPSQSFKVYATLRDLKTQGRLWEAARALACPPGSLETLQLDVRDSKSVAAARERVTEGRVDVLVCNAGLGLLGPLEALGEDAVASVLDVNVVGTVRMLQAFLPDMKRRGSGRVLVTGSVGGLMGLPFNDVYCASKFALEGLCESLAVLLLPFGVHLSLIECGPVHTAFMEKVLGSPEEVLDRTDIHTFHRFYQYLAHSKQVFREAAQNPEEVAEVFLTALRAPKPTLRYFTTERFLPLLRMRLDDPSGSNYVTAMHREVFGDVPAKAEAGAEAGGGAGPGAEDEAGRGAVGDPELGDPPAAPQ

MCF7 [4] = assay: Induction of apoptosis in human MCF7 cells assessed as early apoptotic cells at IC50 after 48 hrs by annexinV/propidium iodide staining based fluorescence analysis (reference value: 36.1 %); format: functional
MCF7 [5] = assay: Induction of apoptosis in human MCF7 cells assessed as necrotic cells at IC50 after 24 hrs by annexinV/propidium iodide staining based fluorescence analysis (reference value: 9.4 %); format: functional
MCF7 [6] = assay: Downregulation of ASAH1 expression in human MCF7 cells at IC50 after 24 hrs by western blot analysis; format: functional, cell-based
MCF7 [7] = assay: Induction of apoptosis in human MCF7 cells assessed as late apoptotic cells at IC50 after 24 hrs by annexinV/propidium iodide staining based fluorescence analysis (reference value: 7.5 %); format: functional
[8] = molecular target: T1, 17-beta-hydroxysteroid dehydrogenase type 1 (Homo sapiens); assay: Inhibition of 17beta-HSD1 in human MCF7 cells at 5XIC50 after 24 hrs by ELISA; format: cell-based
MCF7 [9] = assay: Induction of apoptosis in human MCF7 cells assessed as late apoptotic cells at IC50 after 48 hrs by annexinV/propidium iodide staining based fluorescence analysis (reference value: 27.7 %); format: functional
MCF7 [10] = assay: Effect on SK1 expression in human MCF7 cells at IC50 after 24 hrs by western blot analysis; format: functional, cell-based
MCF7 [11] = assay: Induction of apoptosis in human MCF7 cells assessed as necrotic cells at IC50 after 48 hrs by annexinV/propidium iodide staining based fluorescence analysis (reference value: 25.4 %); format: functional
MCF7 [12] = assay: Induction of apoptosis in human MCF7 cells assessed as early apoptotic cells at IC50 after 24 hrs by annexinV/propidium iodide staining based fluorescence analysis (reference value: 8.7 %); format: functional

| SMILES | IC50 (HeLa) | IC50 (MCF7 [1]) | IC50 [2] | IC50 (BJ) | inhibition [3] | Activity (MCF7 [4]) | Activity (MCF7 [5]) | inhibition (MCF7 [6]) | Activity (MCF7 [7]) | inhibition [8] | Activity (MCF7 [9]) | Activity (MCF7 [10]) | Activity (MCF7 [11]) | Activity (MCF7 [12]) |
| --- | --- | --- | --- | --- | --- | --- | --- | --- | --- | --- | --- | --- | --- | --- |
| O=c1[nH]c(=O)n(CCC(CO)CO)cc1C#CCc1ccccc1 | 63.8 µM | > 100 µM | 72.4 µM | > 100 µM |  |  |  |  |  |  |  |  |  |  |
| CC(=O)OCC(CCn1cc(C#CC(C)(C)C)c(=O)n(C(=O)c2ccccc2)c1=O)COC(C)=O | 71.5 µM | 67.1 µM | > 100 µM | 36.9 µM |  |  |  |  |  |  |  |  |  |  |
| O=c1[nH]c(=O)n(CCC(CO)CO)cc1-c1cccs1 | 7.8 µM | 6 µM | > 100 µM |  | Active | 54.9% | 26.2% | inactive | 33.6% | Active | 22.9% | inactive | 13.1% | 32.8% |
| CCCCCCCCC#Cc1cn(CCC(CO)CO)c(=O)[nH]c1=O | 58.9 µM | 40.3 µM | > 100 µM |  |  |  |  |  |  |  |  |  |  |  |
| CCCCCC#Cc1cn(CCC(CO)CO)c(=O)[nH]c1=O | 76.3 µM | 37.8 µM | > 100 µM |  |  |  |  |  |  |  |  |  |  |  |
| CC(C)(C)C#Cc1cn(CCC(CO)CO)c(=O)[nH]c1=O | > 100 µM | 95.9 µM | > 100 µM | 58.2 µM |  |  |  |  |  |  |  |  |  |  |
| O=c1[nH]c(=O)n(CCC(CO)CO)cc1C#CC1CC1 | > 100 µM | > 100 µM | > 100 µM |  |  |  |  |  |  |  |  |  |  |  |
| CC(=O)OCC(CCn1cc(C#Cc2cc(F)cc(F)c2)c(=O)n(C(=O)c2ccccc2)c1=O)COC(C)=O | 64.5 µM | 28.9 µM | > 100 µM | 46.6 µM |  |  |  |  |  |  |  |  |  |  |
| CCCCCc1ccc(C#Cc2cn(CCC(COC(C)=O)COC(C)=O)c(=O)n(C(=O)c3ccccc3)c2=O)cc1 | 79.1 µM | 0.1 µM | > 100 µM | 17.6 µM |  | 28.2% | 34.6% | Active | 28.3% |  | 24.1% | inactive | 37.9% | 41.7% |
| O=c1[nH]cc(F)c(=O)[nH]1 [FLUOROURACIL] | > 100 µM | 0.09 µM | 0.79 µM |  |  |  |  |  |  |  |  |  |  |  |
| CC(=O)OCC(CCn1cc(C#CCCCCl)c(=O)n(C(=O)c2ccccc2)c1=O)COC(C)=O | 52.8 µM | 21 µM | > 100 µM |  |  |  |  |  |  |  |  |  |  |  |
| CC(=O)OCC(CCn1cc(C#Cc2ccc(Br)cc2)c(=O)n(C(=O)c2ccccc2)c1=O)COC(C)=O | 47.2 µM | 28.9 µM | > 100 µM | 37.6 µM |  |  |  |  |  |  |  |  |  |  |
| O=c1[nH]c(=O)n(CCC(CO)CO)cc1-c1ccco1 | > 100 µM | < 0.01 µM | > 100 µM | 0.5 µM | inactive | 39.3% | 34% | inactive | 19.7% | inactive | 18% | inactive | 28.7% | 20.4% |
| CCCCCc1ccc(C#Cc2cn(CCC(CO)CO)c(=O)[nH]c2=O)cc1 | 48.2 µM | 26.8 µM | > 100 µM |  |  |  |  |  |  |  |  |  |  |  |
| CCCCCCCCC#Cc1cn(CCC(COC(C)=O)COC(C)=O)c(=O)n(C(=O)c2ccccc2)c1=O | 32.4 µM | 28.9 µM | 65.8 µM | > 100 µM |  |  |  |  |  |  |  |  |  |  |
| O=c1[nH]c(=O)n(CCC(CO)CO)cc1C#Cc1ccc(Br)cc1 | 67.7 µM | 46 µM | > 100 µM | > 100 µM |  |  |  |  |  |  |  |  |  |  |
| CC(=O)OCC(CCn1cc(C#CCc2ccccc2)c(=O)n(C(=O)c2ccccc2)c1=O)COC(C)=O | 29.9 µM | 26.8 µM | 36.4 µM |  |  |  |  |  |  |  |  |  |  |  |
| CCCCCC#Cc1cn(CCC(COC(C)=O)COC(C)=O)c(=O)n(C(=O)c2ccccc2)c1=O | 53.7 µM | 62.2 µM | 40.7 µM |  |  |  |  |  |  |  |  |  |  |  |
| O=c1[nH]c(=O)n(CCC(CO)CO)cc1C#CCCCCl | > 100 µM | 35.2 µM | > 100 µM |  |  |  |  |  |  |  |  |  |  |  |
| O=c1[nH]c(=O)n(CCC(CO)CO)cc1C#Cc1cc(F)cc(F)c1 | 31.2 µM | 63.1 µM | > 100 µM | > 100 µM |  |  |  |  |  |  |  |  |  |  |
| CC(=O)OCC(CCn1cc(C#CC2CC2)c(=O)n(C(=O)c2ccccc2)c1=O)COC(C)=O | > 100 µM | 0.1 µM | > 100 µM | 0.3 µM |  | 20.9% | 34.1% | Active | 36.6% |  | 24.4% | inactive | 31.6% | 10.9% |
